Test results from ChEMBL document CHEMBL2150896, “Discovery of LASSBio-772, a 1,3-benzodioxole N-phenylpiperazine derivative with potent alpha 1A/D-adrenergic receptor blocking properties” (Eur J Med Chem, 2011).
Active and inactive are the calls of the source. No cut-off for these calls is given here.

Columns and labels:
[1] = target: T1, Alpha-1A adrenergic receptor (Oryctolagus cuniculus) (UniProt O02824); assay: Binding affinity to rabbit aorta adrenergic alpha1A receptor assessed as inhibition of phenylephrine-induced constriction after 30 mins
T1 sequence (whole entry): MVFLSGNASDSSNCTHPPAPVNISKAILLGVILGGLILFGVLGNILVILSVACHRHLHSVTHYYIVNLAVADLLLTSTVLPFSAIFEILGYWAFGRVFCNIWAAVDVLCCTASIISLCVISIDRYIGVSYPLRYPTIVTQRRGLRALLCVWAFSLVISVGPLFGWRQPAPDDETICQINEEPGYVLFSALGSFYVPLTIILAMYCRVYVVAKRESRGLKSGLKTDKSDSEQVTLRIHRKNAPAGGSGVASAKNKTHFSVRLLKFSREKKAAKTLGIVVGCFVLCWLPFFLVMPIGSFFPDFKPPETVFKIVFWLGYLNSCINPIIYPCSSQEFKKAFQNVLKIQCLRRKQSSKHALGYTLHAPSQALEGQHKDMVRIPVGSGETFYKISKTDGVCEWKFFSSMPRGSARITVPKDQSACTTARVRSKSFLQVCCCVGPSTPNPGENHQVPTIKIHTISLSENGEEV
Summary of the method: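 Rabbit aortic rings (3–4 mm) held in organ bath under 20 mN resting tension, equilibrated 30 min. Cumulative phenylephrine curves (5 × 10⁻⁹–5 × 10⁻⁴ M) run without or with 30 μM antagonist after 30 min preincubation. EC50 from non-linear sigmoidal fit per experiment; concentration ratio r gives KB via Schild equation r − 1 = [B]/KB. Mean ± S.E.M of 4–6 experiments.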

Oryctolagus cuniculus = assay: Hypotensive activity in New Zealand albino rabbit adrenergic alpha1 receptor assessed as inhibition of phenylephrine-induced rabbit systemic vascular resistance at 100 ug/kg, iv administered as bolus dose; type: functional, organism-based
Summary of the method: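 Anaesthetised New Zealand albino rabbits of either sex (3.0 kg), given pentobarbital 40 mg/kg i.v. plus a 5 mg/kg top-up, tracheotomised, ventilated with room air and paralysed with pancuronium 1 mg/kg i.v. After 15–30 min stabilisation, phenylephrine dose-response curves (0.1–100 μg/kg, i.v.) were run with or without test compound given i.v. (0.1–100 μg/kg). Recording was continuous over 30 min. Systemic vascular resistance = MAP/cardiac output × 80 (dyn s/cm⁵).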

[2] = target: T2, Alpha-1D adrenergic receptor (Rattus norvegicus) (UniProt P23944); conditions: Thoracic aorta
T2 sequence (whole entry): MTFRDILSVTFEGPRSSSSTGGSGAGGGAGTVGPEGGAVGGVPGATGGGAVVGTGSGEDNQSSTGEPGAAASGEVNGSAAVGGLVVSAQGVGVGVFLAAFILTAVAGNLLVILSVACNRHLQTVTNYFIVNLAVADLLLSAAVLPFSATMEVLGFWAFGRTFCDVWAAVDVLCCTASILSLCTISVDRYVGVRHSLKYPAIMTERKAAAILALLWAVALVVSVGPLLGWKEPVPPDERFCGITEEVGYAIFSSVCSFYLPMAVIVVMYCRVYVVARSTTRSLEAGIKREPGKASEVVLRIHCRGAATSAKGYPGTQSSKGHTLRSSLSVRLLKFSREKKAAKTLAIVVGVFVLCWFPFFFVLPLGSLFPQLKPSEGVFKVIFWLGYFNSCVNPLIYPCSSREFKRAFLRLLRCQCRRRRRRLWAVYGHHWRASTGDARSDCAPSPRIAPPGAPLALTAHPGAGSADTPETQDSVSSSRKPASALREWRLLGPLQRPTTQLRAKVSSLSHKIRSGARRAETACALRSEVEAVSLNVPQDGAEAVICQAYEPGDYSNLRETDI

[3] = target: T1, Alpha-1A adrenergic receptor (Oryctolagus cuniculus); assay: Ratio of BMY7378 KB to compound KB for rabbit aorta adrenergic alpha1A receptor assessed as inhibition of phenylephrine-induced constriction after 30 mins
[4] = target: T3, Alpha-1A adrenergic receptor (Rattus norvegicus, UniProt P43140); assay: Displacement of [3H]prazosin from rat salivary gland adrenergic alpha 1A receptor after 45 mins by liquid scintillation counter
T3 sequence (P43140 whole entry): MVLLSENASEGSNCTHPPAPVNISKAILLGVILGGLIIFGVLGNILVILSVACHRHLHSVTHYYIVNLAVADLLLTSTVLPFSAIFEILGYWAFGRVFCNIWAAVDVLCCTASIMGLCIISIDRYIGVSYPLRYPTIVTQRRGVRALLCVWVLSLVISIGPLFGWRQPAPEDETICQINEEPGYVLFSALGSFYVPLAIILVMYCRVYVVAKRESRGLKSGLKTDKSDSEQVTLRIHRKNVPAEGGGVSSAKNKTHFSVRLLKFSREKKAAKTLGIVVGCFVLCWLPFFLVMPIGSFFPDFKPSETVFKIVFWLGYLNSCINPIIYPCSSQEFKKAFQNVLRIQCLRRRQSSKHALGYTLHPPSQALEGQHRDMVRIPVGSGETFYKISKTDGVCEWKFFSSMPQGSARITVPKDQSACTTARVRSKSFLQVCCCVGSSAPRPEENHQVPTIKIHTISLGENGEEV

[5] = target: T4, Alpha-1B adrenergic receptor (Rattus norvegicus, UniProt P15823); assay: Displacement of [3H]prazosin from rat liver adrenergic alpha1B receptor after 45 mins by liquid scintillation counter
T4 sequence (P15823 whole entry): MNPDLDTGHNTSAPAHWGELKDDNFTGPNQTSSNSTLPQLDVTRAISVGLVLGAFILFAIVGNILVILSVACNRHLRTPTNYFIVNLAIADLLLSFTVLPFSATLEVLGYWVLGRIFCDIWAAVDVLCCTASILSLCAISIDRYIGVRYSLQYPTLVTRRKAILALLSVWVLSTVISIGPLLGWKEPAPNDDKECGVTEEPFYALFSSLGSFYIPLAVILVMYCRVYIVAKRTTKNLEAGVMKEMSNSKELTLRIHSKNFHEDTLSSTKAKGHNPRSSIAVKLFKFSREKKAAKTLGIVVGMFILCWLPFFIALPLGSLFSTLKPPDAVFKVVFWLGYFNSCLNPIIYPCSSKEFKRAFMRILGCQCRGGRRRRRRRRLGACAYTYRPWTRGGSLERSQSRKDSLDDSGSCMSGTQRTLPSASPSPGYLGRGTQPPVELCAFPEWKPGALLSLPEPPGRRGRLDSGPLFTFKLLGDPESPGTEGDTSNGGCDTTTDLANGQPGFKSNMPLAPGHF

Rattus norvegicus = species: Rattus norvegicus; assay: Selectivity ratio of Ki for rat liver adrenergic alpha1B receptor to Ki for rat salivary gland adrenergic alpha 1A
Summary of the method: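 [3H]-prazosin competition binding on rat liver membranes (α1B) and rat salivary gland membranes (α1A), about 150 µg protein, 45 min at 25 °C in 50 mM TRIS-HCl with 1 mM EDTA, pH 7.4. Radioligand was 0.1 nM (liver) or 0.06 nM (salivary). […] Filtration, then scintillation counting. Ki from IC50 by Cheng–Prusoff; ratio of the two Ki values.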

[6] = target: T5, Alpha-1D adrenergic receptor (Rattus norvegicus, UniProt P23944); assay: Antagonist activity at adrenergic alpha 1D receptor in rat thoracic aorta assessed as inhibition of noradrenaline-induced contraction after 1 hr; type: functional, tissue-based; conditions: read-out: pA2 (converted)
T5 sequence (P23944 whole entry): T2 sequence (whole entry)

Row | Structure (SMILES) | Kb [1] | other results
1 | c1ccc(N2CCN(CCOc3ccc4c(c3)OCO4)CC2)cc1 | 10300 nM | 
2 | c1ccc(CCN2CCN(c3ccccc3)CC2)cc1 | 1460 nM | 
3 | COc1cc2nc(N3CCN(C(=O)c4ccco4)CC3)nc(N)c2cc1OC |  | inhibition (Oryctolagus cuniculus): Active
4 | c1ccc(N2CCN(Cc3ccc4c(c3)OCO4)CC2)cc1 | 25000 nM | 
5 | c1ccc(N2CCN(CCc3ccc4c(c3)OCO4)CC2)cc1 | 270 nM | 
6 | COc1ccccc1N1CCN(CCc2ccc3c(c2)OCO3)CC1 | 18 nM | inhibition (Oryctolagus cuniculus): Active; pKb [2]: 10.3; Ratio [3]: 80; IC50 [4]: 0.269 nM; IC50 [5]: 6.03 nM; Ki [5]: 5.55 nM; Ratio Ki (Rattus norvegicus): 40; Kb [6]: 0.0251 nM
7 | c1ccc(N2CCN(CCCc3ccc4c(c3)OCO4)CC2)cc1 | 3800 nM | 
8 | c1ccc(N2CCN(CCCCc3ccc4c(c3)OCO4)CC2)cc1 | 9380 nM | 
9 | COc1ccccc1N1CCN(CCN2C(=O)CC3(CCCC3)CC2=O)CC1 | 1450 nM | 
10 | c1ccc(CN2CCN(c3ccccc3)CC2)cc1 | 25000 nM | 
11 | COc1ccccc1N1CCN(CCCc2ccc3c(c2)OCO3)CC1 | 130 nM | 
12 | Fc1ccc(N2CCN(CCc3ccc4c(c3)OCO4)CC2)cc1 | 410 nM | 
13 | c1ccc(CCCN2CCN(c3ccccc3)CC2)cc1 | 9380 nM | 
14 | c1ccc(CCCCN2CCN(c3ccccc3)CC2)cc1 | 1420 nM | 
15 | Clc1ccc(N2CCN(CCc3ccc4c(c3)OCO4)CC2)cc1 | 1240 nM | 
16 | COc1ccc(N2CCN(CCc3ccc4c(c3)OCO4)CC2)cc1 | 870 nM | 
17 | c1ccc(N2CCN(CCCOc3ccc4c(c3)OCO4)CC2)cc1 | 27500 nM | 
18 | c1ccc(OCCN2CCN(c3ccccc3)CC2)cc1 | 7320 nM | 
